Measured values of several laboratories.
Protocols differ between the studies behind these lines. Values after ≈ are worked out from the molar mass of the structure shown.

| Structure (SMILES) | target or system | assay | system | conditions | measurement | result |
| --- | --- | --- | --- | --- | --- | --- |
| CC(C(=O)NCc1ccccc1)c1cccc(C(OC(=O)NCc2ccccc2)c2ccccc2)c1 (stereo not shown) | FM3A | cell growth or viability |  | 48 h | IC50 | 14 µM |
| CCCCCCCCCCOc1cc2c(O)c(C(=O)OCC)cnc2cc1OCC | Plasmodium falciparum | parasite growth, SYBR Green | DD2 | blood stage | IC50 | < 0.0057 µM |
| Cc1cc(NC2Cc3cc(F)c(F)cc3C2)n2nc(C(C)(F)F)nc2n1 | Plasmodium falciparum | parasite growth | HB3 | drug-resistant strain, blood stage | EC50 | 21 nM |
| NNC(=O)c1ccncc1 | Mycolicibacterium aurum | microbial growth, agar dilution |  |  | MIC | 6.3 µg/mL (≈ 45.9 µM) |
| N.N.[Cl][Pt][Cl] | COLO 205 | cell growth or viability, ATP luminescence |  |  | GI50 | 6.8 µg/mL |
| CCc1nc2nc(C)cc(Nc3cc(C)cc(C)c3)n2n1 | Plasmodium falciparum | parasite growth, SYBR Green | 3D7 |  | EC50 | 96.5 nM |
| CC(C(=O)NCCc1ccccc1)c1cccc(C(OC(=O)NCCc2ccccc2)c2ccccc2)c1 (stereo not shown) | FM3A | cell growth or viability |  | 48 h | IC50 | 13 µM |
| COc1cc2c(cc1OS(N)(=O)=O)CCN(Cc1cc(Br)c(OC)c(OC)c1)C2 | CNSSF-539 | cell growth or viability, SRB |  |  | GI50 | 22 nM |
| CONC(=O)OC(c1ccccc1)c1cccc(C(C)C(=O)NOC)c1 (stereo not shown) | FM3A | cell growth or viability |  | 48 h | IC50 | 10 µM |
| C[C@]1(O)CC[C@@]2(C)[C@@H](CC[C@@H]3[C@@H]2CC[C@]2(C)[C@@H]([N+](=O)[O-])CC[C@@H]32)C1 |  | 6 Hz seizures | mouse | intraperitoneal | ED50 | > 100 mg/kg |
| CC(=O)c1c(Cc2ccccc2Cl)c[nH]c1C | Plasmodium falciparum | parasite growth, SYBR Green | 3D7 |  | EC50 | 140 nM |
| C[C@]12CC[C@@H](O)C[C@@H]1CC[C@@H]1[C@@H]2CC[C@]2(C)[C@@H]([N+](=O)[O-])CC[C@@H]12 |  | 6 Hz seizures | mouse | intraperitoneal | ED50 | 5.3 mg/kg |
| CCCn1c(O)nnc1SCC(=O)Nc1cc(C(F)(F)F)ccc1Cl | Plasmodium falciparum | parasite growth, SYBR Green | 3D7 |  | EC50 | 66.6 nM |
| Nc1ccc(C(=O)O)c(O)c1 | Mycobacterium tuberculosis variant bovis | microbial growth | BCG |  | MIC | 0.125 µg/mL (≈ 0.816 µM) |
| COCC(C)n1c(SCC(=O)Nc2cc(C(F)(F)F)ccc2Cl)nc2ccccc2c1=O (stereo not shown) | Plasmodium falciparum | parasite growth, SYBR Green | 3D7 |  | EC50 | 356 nM |
| COC1=CC(c2ccc[nH]2)=NC1=Cc1ccc(CCCCCCCCCCCCO)[nH]1 | Plasmodium falciparum | parasite growth | DD2 | drug-resistant strain, blood stage | IC50 | 0.023 µM |
